# Target: 5-hydroxytryptamine receptor 7 (Homo sapiens, UniProt P34969);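 further: radioligand displacement of [3H]-LSD binding to recombinant human 5-HT7 receptor in CHO cells, 60 min incubation, read by scintillation counting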
# Experiment: biochemical
# Type: cell-based, CHO
# Conditions: not given
# Sequence of 5-hydroxytryptamine receptor 7 (P34969 whole entry): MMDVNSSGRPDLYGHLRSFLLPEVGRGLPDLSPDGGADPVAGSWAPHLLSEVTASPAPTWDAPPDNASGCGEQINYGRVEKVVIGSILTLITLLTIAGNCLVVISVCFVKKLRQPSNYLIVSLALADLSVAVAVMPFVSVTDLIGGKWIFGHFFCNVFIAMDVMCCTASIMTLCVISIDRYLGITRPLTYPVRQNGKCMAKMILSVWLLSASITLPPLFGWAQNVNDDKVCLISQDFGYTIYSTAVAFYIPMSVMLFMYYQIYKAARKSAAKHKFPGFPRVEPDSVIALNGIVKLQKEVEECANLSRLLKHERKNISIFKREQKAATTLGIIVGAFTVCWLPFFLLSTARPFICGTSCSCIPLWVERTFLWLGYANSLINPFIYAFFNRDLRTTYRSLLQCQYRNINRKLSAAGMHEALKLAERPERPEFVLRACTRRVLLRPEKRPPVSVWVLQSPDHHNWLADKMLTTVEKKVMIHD
row,Ki [nM],SMILES
1,16,COc1ccc(/C=C2\NC(=O)N(CCCCN3CCN(c4ccccc4OC)CC3)C2=O)cc1OC
2,42,COc1ccc(/C=C2\NC(=O)N(CCCN3CCN(c4ccccc4OC)CC3)C2=O)cc1OC
3,6,COc1ccc(/C=C2\NC(=O)N(CCCN3CCN(c4ccccc4OC)CC3)C2=O)cc1OC1CCCC1
4,> 1000,COc1ccc(/C=C2\NC(=O)N(CCCN3CCN(c4ncccn4)CC3)C2=O)cc1OC1CCCC1
5,298,COc1ccc(/C=C2\NC(=O)N(CCCCN3CCN(c4ncccn4)CC3)C2=O)cc1OC1CCCC1
6,22,COc1ccc(/C=C2\NC(=O)N(CCCN3CCN(c4cccc(Cl)c4Cl)CC3)C2=O)cc1OC
7,125,COc1ccc(/C=C2\NC(=O)N(CCCCN3CCN(c4cccc(Cl)c4Cl)CC3)C2=O)cc1OC1CCCC1
8,933,COc1ccc(/C=C2\NC(=O)N(CCCCN3CCN(c4ncccn4)CC3)C2=O)cc1OC

# Target: 5-hydroxytryptamine receptor 2A (Homo sapiens) (UniProt P28223)
# Experiment: not given
# Conditions: HEK293, at 0.1 µM
# Sequence of 5-hydroxytryptamine receptor 2A (Homo sapiens) (P28223 whole entry): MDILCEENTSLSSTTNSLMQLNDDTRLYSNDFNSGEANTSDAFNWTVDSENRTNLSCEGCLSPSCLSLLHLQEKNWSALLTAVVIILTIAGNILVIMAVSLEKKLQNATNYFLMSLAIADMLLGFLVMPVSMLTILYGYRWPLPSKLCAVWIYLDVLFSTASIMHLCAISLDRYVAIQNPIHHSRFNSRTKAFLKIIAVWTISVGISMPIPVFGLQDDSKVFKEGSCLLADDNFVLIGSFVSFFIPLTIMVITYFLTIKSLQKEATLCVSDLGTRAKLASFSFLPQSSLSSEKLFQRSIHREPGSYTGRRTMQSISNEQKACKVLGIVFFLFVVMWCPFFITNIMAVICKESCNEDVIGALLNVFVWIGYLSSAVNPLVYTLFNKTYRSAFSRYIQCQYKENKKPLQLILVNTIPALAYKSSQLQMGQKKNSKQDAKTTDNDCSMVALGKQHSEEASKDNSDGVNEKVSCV
row,inhibition [%],SMILES
1,31,COc1ccc(/C=C2\NC(=O)N(CCCCN3CCN(c4ccccc4OC)CC3)C2=O)cc1OC
2,25,COc1ccc(/C=C2\NC(=O)N(CCCN3CCN(c4ccccc4OC)CC3)C2=O)cc1OC
3,44,COc1ccc(/C=C2\NC(=O)N(CCCN3CCN(c4ccccc4OC)CC3)C2=O)cc1OC1CCCC1
4,33,COc1ccc(/C=C2\NC(=O)N(CCCN3CCN(c4ncccn4)CC3)C2=O)cc1OC1CCCC1
5,19,COc1ccc(/C=C2\NC(=O)N(CCCCN3CCN(c4ncccn4)CC3)C2=O)cc1OC1CCCC1
6,61,COc1ccc(/C=C2\NC(=O)N(CCCN3CCN(c4cccc(Cl)c4Cl)CC3)C2=O)cc1OC
7,39,COc1ccc(/C=C2\NC(=O)N(CCCCN3CCN(c4cccc(Cl)c4Cl)CC3)C2=O)cc1OC1CCCC1
8,0,COc1ccc(/C=C2\NC(=O)N(CCCCN3CCN(c4ncccn4)CC3)C2=O)cc1OC

# Target: 3',5'-cyclic-AMP phosphodiesterase 4B (Homo sapiens) (UniProt Q07343)
# Experiment: Inhibition of human recombinant full length N-terminal GST-tagged PDE4B1 expressed in baculovirus infected Sf9 cells at 10^-5 M using cAMP as substrate incubated for 20 mins followed by substrate addition by luciferase assay relative to control
# Conditions: not given
# Sequence of 3',5'-cyclic-AMP phosphodiesterase 4B (Homo sapiens) (Q07343 whole entry): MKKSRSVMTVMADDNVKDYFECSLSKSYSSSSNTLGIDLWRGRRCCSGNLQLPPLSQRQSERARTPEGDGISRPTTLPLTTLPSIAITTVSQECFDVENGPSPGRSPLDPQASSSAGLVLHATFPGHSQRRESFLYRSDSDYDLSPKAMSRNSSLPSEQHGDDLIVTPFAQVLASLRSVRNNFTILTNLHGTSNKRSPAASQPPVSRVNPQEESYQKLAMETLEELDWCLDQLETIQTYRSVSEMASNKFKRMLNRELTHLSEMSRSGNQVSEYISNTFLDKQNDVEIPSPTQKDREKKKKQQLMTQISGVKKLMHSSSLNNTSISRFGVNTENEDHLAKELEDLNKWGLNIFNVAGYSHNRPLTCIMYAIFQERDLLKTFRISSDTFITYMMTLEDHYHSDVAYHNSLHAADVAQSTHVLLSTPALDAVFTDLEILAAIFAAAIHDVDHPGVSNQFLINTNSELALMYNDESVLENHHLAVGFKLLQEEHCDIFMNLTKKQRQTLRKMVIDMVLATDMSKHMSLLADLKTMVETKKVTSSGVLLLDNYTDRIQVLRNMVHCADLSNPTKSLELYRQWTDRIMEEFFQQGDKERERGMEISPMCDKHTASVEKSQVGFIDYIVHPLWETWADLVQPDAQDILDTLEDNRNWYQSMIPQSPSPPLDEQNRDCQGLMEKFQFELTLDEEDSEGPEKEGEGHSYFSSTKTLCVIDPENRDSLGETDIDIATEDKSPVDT
row,inhibition [%],SMILES
1,8,COc1ccc(/C=C2\NC(=O)N(CCCCN3CCN(c4ccccc4OC)CC3)C2=O)cc1OC
2,9,COc1ccc(/C=C2\NC(=O)N(CCCN3CCN(c4ccccc4OC)CC3)C2=O)cc1OC
3,3,COc1ccc(/C=C2\NC(=O)N(CCCN3CCN(c4ccccc4OC)CC3)C2=O)cc1OC1CCCC1
4,9,COc1ccc(/C=C2\NC(=O)N(CCCN3CCN(c4ncccn4)CC3)C2=O)cc1OC1CCCC1
5,10,COc1ccc(/C=C2\NC(=O)N(CCCCN3CCN(c4ncccn4)CC3)C2=O)cc1OC1CCCC1
6,5,COc1ccc(/C=C2\NC(=O)N(CCCN3CCN(c4cccc(Cl)c4Cl)CC3)C2=O)cc1OC
7,3,COc1ccc(/C=C2\NC(=O)N(CCCCN3CCN(c4cccc(Cl)c4Cl)CC3)C2=O)cc1OC1CCCC1
8,14,COc1ccc(/C=C2\NC(=O)N(CCCCN3CCN(c4ncccn4)CC3)C2=O)cc1OC

# Target: 5-hydroxytryptamine receptor 6 (Homo sapiens) (UniProt P50406)
# Experiment: Displacement of [3H]-LSD from human recombinant 5-HT6 receptor expressed in CHO cells at 10^-6 M incubated for 60 mins by microbeta2 scintillation counter relative to control
# Type: cell-based
# Conditions: not given
# Summary of the method: (§1)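 Radioligand displacement from recombinant human receptor membranes, tested at two final concentrations (10^-6 and 10^-7 M), with scintillation counting. Results were expressed as percent inhibition of specific binding.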
# Sequence of 5-hydroxytryptamine receptor 6 (Homo sapiens) (P50406 whole entry): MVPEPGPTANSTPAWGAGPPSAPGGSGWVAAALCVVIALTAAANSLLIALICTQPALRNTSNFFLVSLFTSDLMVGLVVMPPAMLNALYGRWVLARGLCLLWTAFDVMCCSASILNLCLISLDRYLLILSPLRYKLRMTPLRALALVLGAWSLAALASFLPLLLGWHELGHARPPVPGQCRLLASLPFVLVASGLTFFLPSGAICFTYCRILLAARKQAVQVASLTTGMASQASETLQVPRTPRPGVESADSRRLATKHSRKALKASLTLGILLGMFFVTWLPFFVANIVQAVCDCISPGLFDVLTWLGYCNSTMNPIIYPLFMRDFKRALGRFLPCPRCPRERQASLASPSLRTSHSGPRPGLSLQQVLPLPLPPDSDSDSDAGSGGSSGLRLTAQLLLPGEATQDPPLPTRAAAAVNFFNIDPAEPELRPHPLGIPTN
row,inhibition [%],SMILES
1,9,COc1ccc(/C=C2\NC(=O)N(CCCCN3CCN(c4ccccc4OC)CC3)C2=O)cc1OC
2,0,COc1ccc(/C=C2\NC(=O)N(CCCN3CCN(c4ccccc4OC)CC3)C2=O)cc1OC
3,13,COc1ccc(/C=C2\NC(=O)N(CCCN3CCN(c4ccccc4OC)CC3)C2=O)cc1OC1CCCC1
4,23,COc1ccc(/C=C2\NC(=O)N(CCCN3CCN(c4ncccn4)CC3)C2=O)cc1OC1CCCC1
5,8,COc1ccc(/C=C2\NC(=O)N(CCCCN3CCN(c4ncccn4)CC3)C2=O)cc1OC1CCCC1
6,72,COc1ccc(/C=C2\NC(=O)N(CCCN3CCN(c4cccc(Cl)c4Cl)CC3)C2=O)cc1OC
7,99,CSc1ccc2c(c1)C(N1CCN(C)CC1)Cc1ccccc1S2 (stereo not drawn)
8,34,COc1ccc(/C=C2\NC(=O)N(CCCCN3CCN(c4cccc(Cl)c4Cl)CC3)C2=O)cc1OC1CCCC1
9,0,COc1ccc(/C=C2\NC(=O)N(CCCCN3CCN(c4ncccn4)CC3)C2=O)cc1OC

# Target: 5-hydroxytryptamine receptor 2A (Homo sapiens) (UniProt P28223)
# Experiment: not given
# Conditions: HEK293, at 1 µM
row,inhibition [%],SMILES
1,87,COc1ccc(/C=C2\NC(=O)N(CCCCN3CCN(c4ccccc4OC)CC3)C2=O)cc1OC
2,83,COc1ccc(/C=C2\NC(=O)N(CCCN3CCN(c4ccccc4OC)CC3)C2=O)cc1OC
3,96,COc1ccc(/C=C2\NC(=O)N(CCCN3CCN(c4ccccc4OC)CC3)C2=O)cc1OC1CCCC1
4,89,COc1ccc(/C=C2\NC(=O)N(CCCN3CCN(c4ncccn4)CC3)C2=O)cc1OC1CCCC1
5,78,COc1ccc(/C=C2\NC(=O)N(CCCCN3CCN(c4ncccn4)CC3)C2=O)cc1OC1CCCC1
6,97,COc1ccc(/C=C2\NC(=O)N(CCCN3CCN(c4cccc(Cl)c4Cl)CC3)C2=O)cc1OC
7,90,COc1ccc(/C=C2\NC(=O)N(CCCCN3CCN(c4cccc(Cl)c4Cl)CC3)C2=O)cc1OC1CCCC1
8,41,COc1ccc(/C=C2\NC(=O)N(CCCCN3CCN(c4ncccn4)CC3)C2=O)cc1OC

# Target: 5-hydroxytryptamine receptor 6 (Homo sapiens) (UniProt P50406)
# Experiment: Displacement of [3H]-LSD from human recombinant 5-HT6 receptor expressed in CHO cells at 10^-7 M incubated for 60 mins by microbeta2 scintillation counter relative to control
# Type: cell-based
# Conditions: not given
# Summary of the method: as §1
row,inhibition [%],SMILES
1,0,COc1ccc(/C=C2\NC(=O)N(CCCCN3CCN(c4ccccc4OC)CC3)C2=O)cc1OC
2,0,COc1ccc(/C=C2\NC(=O)N(CCCN3CCN(c4ccccc4OC)CC3)C2=O)cc1OC
3,0,COc1ccc(/C=C2\NC(=O)N(CCCN3CCN(c4ccccc4OC)CC3)C2=O)cc1OC1CCCC1
4,0,COc1ccc(/C=C2\NC(=O)N(CCCN3CCN(c4ncccn4)CC3)C2=O)cc1OC1CCCC1
5,0,COc1ccc(/C=C2\NC(=O)N(CCCCN3CCN(c4ncccn4)CC3)C2=O)cc1OC1CCCC1
6,0,COc1ccc(/C=C2\NC(=O)N(CCCN3CCN(c4cccc(Cl)c4Cl)CC3)C2=O)cc1OC
7,99,CSc1ccc2c(c1)C(N1CCN(C)CC1)Cc1ccccc1S2 (stereo not drawn)
8,8,COc1ccc(/C=C2\NC(=O)N(CCCCN3CCN(c4cccc(Cl)c4Cl)CC3)C2=O)cc1OC1CCCC1
9,0,COc1ccc(/C=C2\NC(=O)N(CCCCN3CCN(c4ncccn4)CC3)C2=O)cc1OC

# Target: T1, 5-hydroxytryptamine receptor 1A (Homo sapiens, UniProt P08908)
# T1 sequence (P08908 whole entry): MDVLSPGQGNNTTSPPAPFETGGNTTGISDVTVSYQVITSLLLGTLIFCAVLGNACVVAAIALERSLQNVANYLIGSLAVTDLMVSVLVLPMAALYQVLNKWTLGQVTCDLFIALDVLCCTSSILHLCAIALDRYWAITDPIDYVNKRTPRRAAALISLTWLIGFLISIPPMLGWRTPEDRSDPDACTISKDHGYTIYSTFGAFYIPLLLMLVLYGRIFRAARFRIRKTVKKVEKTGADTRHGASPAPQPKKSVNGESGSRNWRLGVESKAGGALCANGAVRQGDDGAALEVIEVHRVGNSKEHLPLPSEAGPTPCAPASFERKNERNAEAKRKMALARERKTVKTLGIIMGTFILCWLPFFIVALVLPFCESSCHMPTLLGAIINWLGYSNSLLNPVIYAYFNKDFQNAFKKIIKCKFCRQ
# Experiment: Displacement of [3H]-8-OH-DPAT from human recombinant 5-HT1A receptor expressed in HEK293 cells incubated for 60 mins by microbeta2 scintillation counter
# Type: cell-based
# Conditions: not given
row,Ki [nM],SMILES
1,7,COc1ccc(/C=C2\NC(=O)N(CCCCN3CCN(c4ccccc4OC)CC3)C2=O)cc1OC
2,13,COc1ccc(/C=C2\NC(=O)N(CCCN3CCN(c4ccccc4OC)CC3)C2=O)cc1OC
3,37,COc1ccc(/C=C2\NC(=O)N(CCCN3CCN(c4ccccc4OC)CC3)C2=O)cc1OC1CCCC1
4,85,COc1ccc(/C=C2\NC(=O)N(CCCN3CCN(c4ncccn4)CC3)C2=O)cc1OC1CCCC1
5,64,COc1ccc(/C=C2\NC(=O)N(CCCCN3CCN(c4ncccn4)CC3)C2=O)cc1OC1CCCC1
6,53,COc1ccc(/C=C2\NC(=O)N(CCCN3CCN(c4cccc(Cl)c4Cl)CC3)C2=O)cc1OC
7,132,COc1ccc(/C=C2\NC(=O)N(CCCCN3CCN(c4cccc(Cl)c4Cl)CC3)C2=O)cc1OC1CCCC1
8,45,COc1ccc(/C=C2\NC(=O)N(CCCCN3CCN(c4ncccn4)CC3)C2=O)cc1OC
